# Screens from PubChem.
# Scp-1 inhibitor – blocks human Scp-1 phosphatase activity; Q9GZU7; Recombinant Scp1, phosphopeptide, malachite green phosphate absorbance; inhibition, % at 20 µM; 0.88% of 340,000 active; AID 493091;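 active means inhibition above about 50% at 20 µM, limit read from the data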;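 further: plate controls were DMSO wells with enzyme for no effect and wells lacking enzyme for full effect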
#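 System: truncated SCP-1 phosphatase (76-261aa); medium: Tris acetate buffer pH 5.5 with MgCl2 and Tween-20; incubation: 45 min room-temperature reaction, 5 min colour, 30 min stabiliser; compound: single 20 µM dose, 1% DMSO; reagent: Phosphorylated 17-residue peptide substrate; read-out: % inhibition at 20 µM; technique: colorimetric free-phosphate detection, absorbance 630 nm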
# STEP block – STEP (human) phosphatase inhibition; recombinant STEP, OMFP fluorogenic substrate, fluorescence; inhibition, % at 20 µM; 0.25% of 360,000 active; AID 588621;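 active means inhibition at 20 µM, scaled per plate between control wells, above about 37%, limit read from the data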;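 further: 0% = DMSO with enzyme and substrate and 100% = substrate only without enzyme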
#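 Assay system: isolated STEP enzyme / Timing: 20 min at room temperature, dark / Doses: 20 µM, 1% DMSO / Technique: fluorescence intensity, excitation 480 nm, emission 540 nm / Reagent: fluorogenic phosphatase substrate OMFP at 25 µM final / Measure: percent inhibition scaled to no-enzyme and uninhibited-enzyme controls, plate-pattern corrected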
# F508del corr – correctors of CFTR F508del function in bronchial epithelial cells | CFBE cells, YFP halide quenching; stimulated with forskolin plus potentiator P3; % fluorescence drop versus neutral controls | activity (quench increase), % at 7.58 µM | 0.36% of 350,000 active | AID 720511;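 active means mean added fluorescence quench of at least 8% versus neutral control, with both replicates also reaching 8%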;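 further: cells transiently co-express mutant CFTR-F508del with the halide-sensitive YFP; corrector assay measuring rescue of mutant channel to the surface after 24 h compound exposure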
# LMPTP block – LMPTP (human) inhibition; recombinant LMPTP-A, OMFP fluorogenic substrate, fluorescence intensity; inhibition, % at 20 µM; 0.22% of 360,000 active;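 active means compounds that cut the enzyme signal by at least half of the control window in the single-dose screen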;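 further: plate controls were DMSO wells with enzyme plus substrate for no effect and substrate without enzyme for full effect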
#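 Test system: LMPTP-A phosphatase enzyme. Amount: LMPTP-A at 0.625 nM final in the reaction. Reagent: OMFP substrate, 400 µM final. Times: 50 min at room temperature. Signal: endpoint fluorescence intensity from OMFP dephosphorylation. Read-out basis: % inhibition. Benchmarks: no-enzyme and uninhibited controls.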
# SUMO1 PPI mod – SUMO1-SIM interaction modulation; SUMO1 binding to a labelled peptide, TR-FRET, 1 h; P63165; inhibition, % at 20 µM; 0.33% of 360,000 active; in the data active means inhibition above about 37%
# DNMT1 inh – inhibitors of human DNMT1 | DNMT1 molecular beacon, Hinp1I cleavage, fluorescence | inhibition (reported as % activation of signal), % at 10 µM | AID 588458 | P26358 | 0.83% of 360,000 active; in the data active means inhibition above about 50%
# Target sequence (P26358 504-1616 limits assumed): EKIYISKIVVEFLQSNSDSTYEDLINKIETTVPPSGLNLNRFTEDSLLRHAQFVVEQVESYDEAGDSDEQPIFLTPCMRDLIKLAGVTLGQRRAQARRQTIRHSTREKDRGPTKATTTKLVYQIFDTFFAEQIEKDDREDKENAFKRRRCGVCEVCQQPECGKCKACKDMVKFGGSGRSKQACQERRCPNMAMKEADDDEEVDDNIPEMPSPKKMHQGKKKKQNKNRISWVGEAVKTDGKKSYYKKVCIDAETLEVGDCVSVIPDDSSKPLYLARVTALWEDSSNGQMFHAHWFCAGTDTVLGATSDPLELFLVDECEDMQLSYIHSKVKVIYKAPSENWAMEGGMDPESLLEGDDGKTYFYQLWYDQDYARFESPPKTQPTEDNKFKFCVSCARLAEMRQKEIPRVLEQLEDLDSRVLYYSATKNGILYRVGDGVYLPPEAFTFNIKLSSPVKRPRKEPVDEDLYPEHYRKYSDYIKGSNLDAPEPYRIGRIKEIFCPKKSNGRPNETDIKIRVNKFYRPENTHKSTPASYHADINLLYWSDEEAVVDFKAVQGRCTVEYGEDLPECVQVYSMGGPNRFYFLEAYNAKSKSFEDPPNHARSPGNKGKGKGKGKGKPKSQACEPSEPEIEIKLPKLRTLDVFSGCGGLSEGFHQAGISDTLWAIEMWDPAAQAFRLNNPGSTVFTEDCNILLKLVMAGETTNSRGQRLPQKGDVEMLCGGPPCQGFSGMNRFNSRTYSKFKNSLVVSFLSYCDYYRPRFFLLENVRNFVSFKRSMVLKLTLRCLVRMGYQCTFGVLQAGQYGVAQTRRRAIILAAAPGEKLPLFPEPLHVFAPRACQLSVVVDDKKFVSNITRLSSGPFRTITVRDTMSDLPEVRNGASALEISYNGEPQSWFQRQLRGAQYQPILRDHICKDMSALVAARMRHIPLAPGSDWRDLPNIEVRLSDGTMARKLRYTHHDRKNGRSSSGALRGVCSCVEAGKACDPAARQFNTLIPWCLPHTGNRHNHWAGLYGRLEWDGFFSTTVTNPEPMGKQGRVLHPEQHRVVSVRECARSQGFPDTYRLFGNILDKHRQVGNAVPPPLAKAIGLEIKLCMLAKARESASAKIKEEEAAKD
# DNMT1 interf DR – beacon fluorescence artifact, dose response counter-screen; molecular beacon fluorescence, spectral interference counter-screen; 200 tested, under 10 active; IC50, µM; shares compounds with DNMT1 inh; AID 602382; call rule not given here
# DNMT1 confirm – confirmation of human DNMT1 inhibitors | shares compounds with DNMT1 inh | DNMT1 molecular beacon HinP1I cleavage, fluorescence | inhibition, % at 10 µM | 8% of 2,300 active | AID 602385;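 active means average inhibition of at least 30% in the single-concentration confirmation test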
# DNMT1 interf – beacon fluorescence artifact counter-screen; DNMT1 molecular beacon spectral interference counterscreen, fluorescence 485/520; 1% of 2,300 active; AID 602387; activation (fluorescence interference), % at 10 µM; shares compounds with DNMT1 inh;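 active means activation of at least 30% at 10 µM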;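 further: DNMT1 catalytic domain with a HinP1I cleavage step and a FAM/dabcyl DNA beacon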
# * = called active by the depositor; x = no result given. Compounds with a hit are over-represented: about 1.6% of the library has one in this group of screens.
SMILES,Scp-1 inhibitor,STEP block,F508del corr,LMPTP block,SUMO1 PPI mod,DNMT1 inh,DNMT1 confirm,DNMT1 interf,others
CC(=C\C(=O)O)/C(=C/c1ccc(C)o1)C(=O)O,56*,-1,-2,-2,-1,78*,9,14,
C[C@@H]1CN([C@H](C)CO)C(=O)CCCn2nncc2CO[C@@H]1CN(C)Cc1ccc(-c2ccccc2)cc1,x,x,-2,x,x,x,x,x,
CCOC(=O)C1CCCN(C(=O)c2cc(-c3ccco3)nc3ccccc23)C1 (stereo not drawn),85*,20,-3,51*,24,100*,65*,-1,DNMT1 interf DR=>99
Cc1ccc(/C=C/C(=O)N2CCc3ccccc32)o1,52*,4,x,2,-3,86*,8,2,
CCCNC(=O)C[C@H]1CC[C@H]2[C@@H](COc3ccc(NC(=O)NCCC)cc3C(=O)N2C)O1,x,x,0,x,x,x,x,x,
Nc1ccc2c(c1)[nH]c(=O)c1ccccc12,0,2,-5,0,-3,80*,6,1,
COc1ccc(-c2coc3c(C)c4oc(=O)c(CCC(=O)O)c(C)c4cc23)cc1,-12,4,x,11,24,-1,x,x,
O=S(=O)(N[C@H]1CC[C@@H](CCn2cc(C3(O)CCCC3)nn2)O[C@H]1CO)c1ccc(Cl)cc1,x,x,3,x,x,x,x,x,
Cc1cccc(NC(=O)CSc2nnc(-c3ccco3)c(-c3ccco3)n2)c1C,63*,6,x,25,34,106*,5,5,
COc1ccc(NC(=O)CNS(=O)(=O)c2ccc(Cl)cc2)cc1,3,0,x,0,-4,1,x,x,
O=C(Cc1ccccc1)N[C@@H]1CC[C@@H](CC(=O)N2CCOCC2)O[C@@H]1CO,x,x,0,x,x,x,x,x,
COC(=O)[C@@]1(C)CC[C@]2(C)CC[C@@]3(C)C(=CC(=O)C4[C@@]5(C)CC[C@H](O)C(C)(C)[C@@H]5CC[C@]43C)[C@H]2C1 (stereo partly drawn),0,0,-1,1,-5,53*,-1,2,
Cc1cc2nc(/C(C#N)=C\c3ccc(-c4ccccc4C(=O)O)o3)[nH]c2cc1C,27,-8,2,5,-22,4,x,x,
O=C1CC(NCC2CCCO2)C(=O)N1c1ccc(F)cc1 (stereo not drawn),-4,-1,-2,-1,5,81*,3,3,
COCC(=O)N(C)C[C@H]1Oc2ncc(C#CC(C)(C)O)cc2C(=O)N([C@@H](C)CO)C[C@H]1C,x,x,0,x,x,x,x,x,
O=C(O)C1=C[C@@H](c2ccccc2)C[C@@H](OCc2ccc(CO)cc2)O1,0,-1,-2,-1,4,1,x,x,
O=C(CNC(=O)c1ccc([N+](=O)[O-])cc1)N/N=C\c1ccc(OC(=O)c2ccccc2)cc1,-5,1,x,2,-7,85*,38*,0,DNMT1 interf DR=>99
COc1ccc(NS(=O)(=O)c2cccc(C(=O)N/N=C/c3ccc4c(c3)OCCO4)c2)cc1,-4,-3,x,-1,4,60*,4,1,
COC(=O)c1cc2occc2n1Cc1nc(-c2ccccc2Cl)oc1C,-13,-12,2,0,2,86*,1,2,
COc1ccc2sc3c(=O)[nH]c4ccccc4c3c2c1,-5,3,x,1,7,58*,5,4,
Cc1ccc(NC2=C/C(=N/S(=O)(=O)c3cccs3)c3ccccc3C2=O)cc1,-7,10,x,4,-5,-9,x,x,
O=S(=O)(Cc1noc(-c2ccc(Cl)cc2)n1)Cc1ccco1,15,6,-1,27,3,83*,1,3,
C[C@@H]1CN([C@H](C)CO)C(=O)c2cccc(NC(=O)c3nc4ccccc4s3)c2O[C@H]1CN(C)C(=O)Nc1ccccc1,x,x,-3,x,x,x,x,x,
C=CCn1c(SCC(=O)NC2CCCC2)nc2scc(-c3ccco3)c2c1=O,1,10,x,6,3,52*,2,3,
CCOc1ccc(Br)cc1/C=N/O,-2,4,2,0,-5,3,x,x,
SMILES,Scp-1 inhibitor,STEP block,F508del corr,LMPTP block,SUMO1 PPI mod,DNMT1 inh,DNMT1 confirm,DNMT1 interf,others
COc1ccc2[nH]c(C)c(CCN3C(=O)C4C5C=CC(C5)C4C3=O)c2c1 (stereo not drawn),-16,-2,0,0,0,82*,0,1,
Cc1nn(Cc2ccc(Cl)cc2)c(C)c1NC(=O)CSc1nc2c(c(C(F)(F)F)n1)CCc1ccccc1-2,6,18,x,2,0,51*,0,0,
C=CCC[C@@H](Cc1ccc(F)cc1)C(=O)OC[C@@H](Cc1c[nH]c2ccccc12)NC(=O)[C@H](CC=C)CC(=O)N[C@H](CO)Cc1ccccc1,-8,3,-2,1,5,71*,0,-3,
C[C@H]1CN([C@@H](C)CO)C(=O)c2cccc(NC(=O)C3CC3)c2O[C@@H]1CN(C)Cc1ccc2c(c1)OCO2,x,x,0,x,x,x,x,x,
CCOC(=O)c1sc(=S)n(-c2ccc(OC)cc2)c1C,-7,0,0,0,-26,-5,x,x,
Cc1cc2ccccc2cc1CN1CCOCC1,-5,1,x,-2,-2,58*,7,7,
CCN(CC)C(=O)COC(=O)c1cc(-c2ccco2)nc2ccccc12,82*,1,-2,31,-5,73*,7,0,
CCn1c(N)nc2c1c(=O)n(C)c(=O)n2C,1,0,-2,-1,9,15,x,x,
C=CCC[C@@H](Cc1ccc(F)cc1)C(=O)OC[C@@H](Cc1c[nH]c2ccccc12)NC(=O)[C@@H](CC=C)CC(=O)N(CCO)Cc1ccccc1,-17,-3,-4,17,9,60*,9,13,
O=C(CSc1nnc2ccccn12)Nc1cccc(-c2nc3ccccc3s2)c1,-7,2,x,3,-2,61*,1,-7,
COc1ccc(NC(=O)C2Cc3c(-c4ccco4)ccnc3O2)cc1OC (stereo not drawn),x,-1,2,1,-1,90*,1,2,
O=C(N/N=C/c1ccccc1)c1cc(=O)[nH]c2ccccc12,4,1,x,-1,-5,61*,3,7,
C[C@@H]1CN([C@@H](C)CO)S(=O)(=O)c2ccc(C#C[C@@H](C)O)cc2O[C@@H]1CN(C)C(=O)Nc1ccccc1,x,x,0,x,x,x,x,x,
C[C@H]1CN([C@@H](C)CO)S(=O)(=O)c2ccc(-c3ccc(F)cc3)cc2O[C@@H]1CN(C)C(=O)Nc1ccc(F)cc1,x,x,-6,x,x,x,x,x,
